Structures can show the parent of a compound that is named as a salt.
Legend:
[1] = target: T1, purified human LAL (phLAL) (Homo sapiens, UniProt P38571); assay: In vitro LAL activity assay; type: biochemical; conditions: 10 μM compound; Supplemental Figures 1 and 2
T1 sequence (P38571 77-399): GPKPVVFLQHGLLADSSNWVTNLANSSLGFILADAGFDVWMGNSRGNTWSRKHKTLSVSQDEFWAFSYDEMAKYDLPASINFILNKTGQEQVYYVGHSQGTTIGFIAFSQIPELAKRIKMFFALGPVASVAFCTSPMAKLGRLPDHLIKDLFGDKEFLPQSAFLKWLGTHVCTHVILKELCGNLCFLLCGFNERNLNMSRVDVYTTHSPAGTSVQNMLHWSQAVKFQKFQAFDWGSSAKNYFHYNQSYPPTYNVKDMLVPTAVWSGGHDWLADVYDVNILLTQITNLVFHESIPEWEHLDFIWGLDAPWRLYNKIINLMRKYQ

LAL = target: T2, LAL (Homo sapiens, UniProt P38571); assay: LAL activity in lysates of compound-treated cells; type: cell-based; conditions: for inhibition of LAL in cell lysates: cells treated continuously ~4 days, Figure 4A; for inhibition of LAL in cell lysates after withdrawal: ~3 days treatment, ~1 day recovery in growth medium, Figure 4B
T2 sequence (P38571 77-399): T1 sequence (P38571 77-399)

NPC1 mutant cells = assay: Filipin LSO assay of cholesterol accumulation; type: cell-based, human; conditions: ~3 days treatment, Figure 4C
Outline: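 Compound-treated cells (~3 days) stained with filipin. Automated fluorescence imaging at 4 (10×) or 9 (20×) sites per well, 2×2 binning, laser autofocus per site, 12-bit images. After background correction, LSO ratio is integrated thresholded filipin fluorescence within LSOs, normalised to total cell area defined by low-threshold filipin signal.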

[2] = test system: apparently normal human fibroblasts; assay: LipidTOX green neutral lipid accumulation; type: cell-based; conditions: normal cells, ~3 days treatment; Figure 4D
Outline: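 Normal human fibroblasts kept in MEM (2.2 g/L bicarbonate, 10% FBS) and treated with compound for ~3 days. Stained with LipidTOX green and imaged at 482/35 nm excitation, 536/40 nm emission, 20× 0.5 NA objective, with autofocus per site. LSO ratio is thresholded LipidTOX fluorescence within LSOs, normalised to total cell area from low-threshold filipin signal.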

many lipases = conditions: cited from earlier work
phLAL [3] = target: T3, phLAL (Homo sapiens, UniProt P38571); assay: Time-dependence of LAL inhibition; type: biochemical; conditions: pre-incubation at 833 nM, 500 nM final, 37 °C; Figure 3
T3 sequence (P38571 77-399): T1 sequence (P38571 77-399)

[4] = test system: NPC1- or NPC2-defective mice; conditions: ref 5a, 9; cited from earlier work
phLAL [5] = target: T3, phLAL; conditions: earlier study; cited from earlier work
[6] = target: T1, purified human LAL (phLAL); assay: Lineweaver-Burk analysis of LAL inhibition; type: biochemical; conditions: 30 min pre-incubation at 37 °C, 4MUO at various concentrations
Outline: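 Recombinant purified human LAL pre-incubated with compound for 30 min at 37 °C in 200 mM sodium acetate pH 5.5, 0.02% Tween-20. Started with varied 4-methylumbelliferyl oleate in Triton X-100 and followed by fluorescence (355/450 nm) for 45 min. Compound levels given as final. Double-reciprocal plots fitted by linear regression, two independent experiments.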

[7] = target: T1, purified human LAL (phLAL); conditions: previous studies; cited from earlier work

COc1ccccc1OCC(O)COC(N)=O (stereo not drawn) [guaiacol glyceryl ether carbamate]
inhibition of LAL activity at 10 μM [1]: None of these carbamates inhibited LAL

O=C(Oc1nsnc1N1CCCCC1)N1CCCCC1 [Compound 12]
inhibition of LAL in cell lysates (LAL): much higher level of inhibition of LAL upon cell lysis than 11, 13, 15, and 17 | inhibition of LAL in cell lysates after withdrawal (LAL): maximal potency | decrease in cholesterol accumulation (NPC1 mutant cells): most potent | increase in neutral lipid accumulation [2]: most potent

CN1CCC(OC(=O)Nc2ccc(F)cc2)CC1 [1-methyl-4-piperidinyl-N-(4-fluorophenyl) carbamate]
inhibition of LAL activity at 10 μM [1]: None of these carbamates inhibited LAL

CCCCCCCCCCC[C@@H](C[C@@H]1OC(=O)[C@H]1CCCCCC)OC(=O)[C@H](CC(C)C)NC=O [orlistat]
inhibition of lipases (many lipases): potent inhibitor of many lipases

CN(C)C(=O)Oc1cccc([N+](C)(C)C)c1 [neostigmine methyl sulfate]
inhibition of LAL activity at 10 μM [1]: None of these carbamates inhibited LAL

COC(N)=O [methyl carbamate]
inhibition of LAL activity at 10 μM [1]: None of these carbamates inhibited LAL

O=C(Oc1nsnc1N1CCCC1)N1CCCCC1 [Compound 10, 4-(Pyrrolidin-1-yl)-1,2,5-thiadiazol-3-yl piperidine-1-carboxylate]
pre-incubation time-dependence of inhibition (phLAL [3]): significantly higher time-dependence than other compounds | inhibition of LAL in cell lysates (LAL): much higher level of inhibition of LAL upon cell lysis than 11, 13, 15, and 17 | inhibition of LAL in cell lysates after withdrawal (LAL): maximal potency

O=C(Oc1nsnc1N1CCCCCC1)N1CCCCC1 [Compound 16]
inhibition of LAL in cell lysates (LAL): much higher level of inhibition of LAL upon cell lysis than 11, 13, 15, and 17 | inhibition of LAL in cell lysates after withdrawal (LAL): maximal potency

β-cyclodextrins
accumulation of cholesterol and other lipids in LSOs [4]: significant reduction | lifespan [4]: significantly extends lifespan

O=C(Oc1nsnc1N1CCCCC1)N1CCOCC1 [Compound 13]
time-dependence of inhibition upon pre-incubation with phLAL (phLAL [5]): some time-dependence of inhibition | type of inhibition [6]: apparent competitive inhibitor | potency and specificity towards LAL [7]: significant potency and specificity towards LAL

O=C(Oc1nsnc1N1CCOCC1)N1CCCCC1 [Compound 14]
time-dependence of inhibition upon pre-incubation with phLAL (phLAL [5]): some time-dependence of inhibition | inhibition of LAL in cell lysates (LAL): much higher level of inhibition of LAL upon cell lysis than 11, 13, 15, and 17 | potency and specificity towards LAL [7]: significant potency and specificity towards LAL

CNC(=O)Oc1ccc2c(c1)[C@]1(C)CCN(C)[C@@H]1N2C [eserine]
inhibition of LAL activity at 10 μM [1]: None of these carbamates inhibited LAL

Cl.NCCCCCCNC(=O)OCc1ccccc1 [benzyl N-(6-aminohexyl) carbamate hydrochloride]
inhibition of LAL activity at 10 μM [1]: None of these carbamates inhibited LAL

O=C(Oc1nsnc1N1CCOCC1)N1CCOCC1 [Compound 15]
time-dependence of inhibition upon pre-incubation with phLAL (phLAL [5]): some time-dependence of inhibition | inhibition of LAL in cell lysates (LAL): least potent | inhibition of LAL in cell lysates after withdrawal (LAL): least potent | potency and specificity towards LAL [7]: significant potency and specificity towards LAL | decrease in cholesterol accumulation (NPC1 mutant cells): least potent | increase in neutral lipid accumulation [2]: least potent

Source: paper PMC2912405 (Journal of medicinal chemistry, 2010)
